Bioassay records (PubChem BioAssay)
STAT1 act-1: STAT1 signaling activators, primary screen, cell-based, HTS, luciferase reporter; NIH 3T3 STAT1-luciferase reporter, IFN-gamma, luminescence; 100% = IFN-gamma alone, no compound; AID 932, 2007; activation (% of control), % at 5.5 µM; 200,000 tested, 2.6% active;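 active = activation above the screen-wide mean activation plus 3 SD, cut at about 130% in these data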
STAT3 act-1: IL-6 driven STAT3 reporter potentiators, primary screen, U3A cells, luciferase, luminescence, MLSCN library | AID 871, 2007 | IL-6 STAT3-luciferase reporter; 100% = signal with IL-6 EC80 alone | activation (% of control), % at 5.6 µM | 190,000 tested, 0.91% active;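 active = activation above the screen-wide mean of compound activation plus 3 SD, cut at about 130% in these data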
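system = STAT3-luciferase reporter U3A cells | reagent = IL-6 stimulus at 33 ng/mL final | timing = 1 h compound pre-exposure, 6 h IL-6 stimulation, 37 °C | measured by = luminescence | evaluation = % activation versus median of IL-6-stimulated wells | control set = IL-6-only wells as 100% reference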
STAT1 blocker: STAT1 signaling inhibitors, primary screen, cell-based, HTS, luciferase reporter; NIH 3T3 STAT1-luciferase reporter, IFN-gamma, luminescence; inhibition, % at 5.5 µM; 200,000 tested, 0.35% active; AID 920, 2007;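 active = inhibition above a set limit, the mean inhibition across all tested compounds plus 3 SD, cut at about 34% in these data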
STAT3 inh: IL-6 driven STAT3 reporter inhibitors, primary screen, U3A cells, luciferase, luminescence, MLSCN library | inhibition, % at 5.5 µM | 190,000 tested, 0.89% active | IL-6 STAT3-luciferase reporter; host cell line lacks STAT1 | AID 862, 2007;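 active = inhibition above the mean inhibition across all screened compounds plus 3 SD, cut at about 44% in these data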
APP 5'UTR act: activators of APP 5'UTR luciferase reporter, primary screen, SH-SY5Y cells. 190,000 tested, 1% active. activation, % at 2 µM. SH-SY5Y APP 5'UTR luciferase reporter, luminescence; zero percent = DMSO vehicle wells;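 active = activation above a set limit, based on mean plus 3 SD of controls, cut at about 140% in these data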
NF-kB neuron act: activators of NF-kB expression in neurons, primary screen, cell-based, HTS; 190,000 tested, 1.6% active; human neuronal cells, NF-kB reporter expression; hits give high values; fold change at 12.5 µM; in the data active = fold change above about 3.3
STAT3 act-2: STAT3 reporter potentiators, retest of hits, confirmation, U3A cells, luciferase, luminescence | 1,200 tested, 64% active | shares compounds with STAT3 act-1 | AID 1267, 2008 | potentiation (% of control), % at 5.7 µM | IL-6 potentiation; U3A cells lack STAT1; 100 means same as IL-6 alone;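 active = percent activation of the STAT3 luciferase reporter above a set limit taken from the earlier primary screen, cut at about 130% in these data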
NFkB act STAT3ct: NF-kB reporter activators in human cells, counter-screen for STAT3 activator project. shares compounds with STAT3 act-1. NF-kappaB reporter activation. activation (% of control), % at 5.7 µM. 1,200 tested, 11% active. AID 1309, 2008; in the data active = activation above about 120%;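 also: reporter induced by TNF-alpha stimulation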
STAT1 act-2: STAT1 reporter activators, IFN-gamma induced, counter-screen for STAT3 activator project, cell-based, NIH 3T3, luciferase luminescence | shares compounds with STAT3 act-1 | NIH 3T3 STAT1-luciferase reporter | activation (% of control), % at 5.7 µM | 1,200 tested, 13% active | AID 1318, 2008;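 active = activation above the solvent-only control well mean plus 3 SD, set per screening run, cut at about 120% in these data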
Large screens that a line does not name were inactive (follow-up assays come after a bar, where shown). Most compounds without a hit are left out; they make up all but 5.1% or so of the library.

N#C/C(=N\Nc1cccc(Cl)c1)C(=O)c1ccccc1	none
CCCn1c(=O)c(C(=O)Nc2ccccc2)c(O)c2ccccc21	STAT3 act-1 136.7 | STAT3 act-2 inactive | NFkB act STAT3ct inactive | STAT1 act-2 inactive
CCc1ccc(C2CC(=O)N(c3cccc(F)c3)C3=C2C(=O)OC3)cc1 (stereo not drawn)	none
COc1ccccc1-c1nnc(SCC(=O)O)n1C	STAT3 act-1 163.9 | STAT3 act-2 153.1 | NFkB act STAT3ct inactive | STAT1 act-2 inactive
COc1ccc(NC(=O)c2cc3c(=O)n(C)c4ccccc4c3s2)cc1OC	none
Cc1ccc2nc(SCC(=O)c3c(C)[nH]c4ccccc34)[nH]c2c1	none
S=C(NCCCn1ccnc1)Nc1cccc(Cl)c1	none
O=C(CSc1nc2ccccc2c(=O)[nH]1)c1ccc(O)c(O)c1	none
CN(C)c1ccc(P(=O)(Nc2ccccc2)N2CCOCC2)c(NC(=O)c2cccs2)c1 (stereo not drawn)	STAT3 act-1 135.8 | STAT3 act-2 140.0 | NFkB act STAT3ct inactive | STAT1 act-2 inactive
CCOc1ccc(NC(=O)c2ccccc2NC(=O)CN(C)CC(=O)Nc2ccc(C)cc2)cc1	STAT3 act-1 149 | STAT3 act-2 inactive | NFkB act STAT3ct inactive | STAT1 act-2 inactive
O=C(Oc1c(Cl)cc(Cl)c2ccccc12)N1CCCC1	STAT3 act-1 143.2 | STAT3 act-2 150.9 | NFkB act STAT3ct inactive | STAT1 act-2 inactive
CCn1c(SCc2nc3ccccc3s2)nnc1-c1cccs1	STAT3 act-1 141.7 | STAT3 act-2 143.1 | NFkB act STAT3ct inactive | STAT1 act-2 129.2
CCC(C)c1ccc(NC(=O)COC(=O)c2nc3nccc(C)n3n2)cc1 (stereo not drawn)	none
Oc1cccc2ccc(/C=C/c3cccs3)nc12	STAT3 act-1 148.1, APP 5'UTR act 148.1 | STAT3 act-2 189.3 | NFkB act STAT3ct 121.3 | STAT1 act-2 inactive
O=C(CSc1nnnn1C1CCCCC1)NCc1cccs1	none
CN1CCN(c2nc(-c3ccco3)cc(C(F)(F)F)n2)CC1	none
O=C(CC(=O)Nc1ccccn1)Nc1ccccn1	none
Clc1ccc2c(NCc3ccccn3)ncnc2c1	STAT3 act-1 140.2 | STAT3 act-2 136.6 | NFkB act STAT3ct inactive | STAT1 act-2 inactive
Cc1ccc(C2=CC(c3cccs3)n3nnnc3N2)cc1 (stereo not drawn)	STAT3 act-1 147 | STAT3 act-2 inactive | NFkB act STAT3ct inactive | STAT1 act-2 inactive
COc1ccc(O)c(-c2cc(-c3cccs3)[nH]n2)c1	STAT3 act-1 144 | STAT3 act-2 inactive | NFkB act STAT3ct inactive | STAT1 act-2 inactive
COc1ccccc1CNC(=O)/C=C/c1ccc(S(=O)(=O)NCc2ccco2)cc1	none
c1coc(CNc2nc(-c3cccs3)cs2)c1	none
CCCCC(CC)CNC(=O)CC1Nc2c3ccccc3nc(=S)n2C1=O (stereo not drawn)	none
O=C(c1cc(-c2ccccc2)nc2ccccc12)N1CCc2ccccc2C1	none
Cc1ccsc1/C=C/c1ccc2cccc(O)c2n1	STAT3 act-1 154.3, APP 5'UTR act 147.8, NF-kB neuron act 4.99 | STAT3 act-2 175.6 | NFkB act STAT3ct inactive | STAT1 act-2 inactive
S=C(NCc1ccco1)NCC1CCCO1 (stereo not drawn)	none
Cc1nc([N+](=O)[O-])c(Br)n1Cc1ccc(Cl)c(Cl)c1	STAT3 act-1 139.1 | STAT3 act-2 inactive | NFkB act STAT3ct inactive | STAT1 act-2 inactive
CC(=O)Nc1c(C(=O)O)oc2ccc(Cl)cc12	STAT3 act-1 140.1 | STAT3 act-2 inactive | NFkB act STAT3ct inactive | STAT1 act-2 inactive
O=C1C(Cl)=C(N2CCN(c3ccccc3[N+](=O)[O-])CC2)C(=O)c2ccccc21	STAT3 act-1 144.8 | STAT3 act-2 134.8 | NFkB act STAT3ct inactive | STAT1 act-2 inactive
COc1cccc(CNc2cccc3cccnc23)c1O	none
CCOC(=O)c1[nH]c2ccccc2c1NC(=O)Nc1ccc(OC)cc1	STAT3 act-1 141 | STAT3 act-2 143 | NFkB act STAT3ct inactive | STAT1 act-2 inactive
CCN(C(=O)/C=C/c1ccc2c(c1)OCO2)c1ccccc1	none
COc1cc(SC#N)ccc1N=Cc1c(C)[nH]n(-c2ccc(Cl)cc2)c1=O	STAT3 act-1 144 | STAT3 act-2 inactive | NFkB act STAT3ct inactive | STAT1 act-2 inactive
COC(=O)c1nn(-c2ccccc2)c(Sc2ccc(Br)cc2)c1/C=N/O	none
Cc1nn(C)c(C(=O)N2CCc3ccccc32)c1Cl	STAT3 act-1 143.6 (no result: NF-kB neuron act) | STAT3 act-2 inactive | NFkB act STAT3ct inactive | STAT1 act-2 inactive
O=C(C1CCCN(S(=O)(=O)c2cccc3cccnc23)C1)N1CCc2ccccc21 (stereo not drawn)	STAT3 act-1 138 | STAT3 act-2 135 | NFkB act STAT3ct inactive | STAT1 act-2 inactive
CCOc1ccc(NC(=O)CN(C)CC(=O)Nc2ccccc2SC)cc1OCC	none
COc1cccc(CC2(CO)CCCN(Cc3ccc(C)s3)C2)c1 (stereo not drawn)	none
Cc1nc(NC(=O)c2ccc([N+](=O)[O-])cc2Cl)sc1C(=O)N(C)C	none
O=C(O)Cc1sc(-c2cccnc2)nc1-c1ccc(Br)cc1	none
CCn1c(=O)c(C(=O)Nc2ccsc2C(=O)OC)c(O)c2ccccc21	STAT3 act-1 138 | STAT3 act-2 151 | NFkB act STAT3ct inactive | STAT1 act-2 inactive
